Most compounds without a hit are left out; they make up all but 2.1% or so of the library.
RBBP9 inhibitor = human RBBP9 hydrolase inhibition; recombinant RBBP9, FP-Rh probe fluorescence polarization; inhibition, % at 7.94 µM; AID 1515; 0.2% of 220,000 active;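 active = inhibition above the campaign mean of all tested compounds plus 3 SD, cut at about 14% in these data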;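 note: plate controls were DMSO wells with RBBP9 for no effect and wells lacking RBBP9 protein for full effect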
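System: RBBP9 protein / Quantity: 2.5 µM RBBP9 dispensing solution, before mixing / Also added: Serine-hydrolase probe FP-Rh, 375 nM pre-mixing / Dosing: 7.94 µM single dose, 0.794% DMSO / Timing: enzyme-compound preincubation 30 min, then probe labeling 45 min, 25 °C / Signal: FP readout at 525/598 nm / Controls: DMSO-treated enzyme wells and wells lacking RBBP9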
Pf gamet viab = inhibitors of late stage P. falciparum gametocyte viability | P. falciparum stage V gametocytes, ATP luminescence, 24 h | inhibition, % at 10.9 µM | 0.065% of 150,000 active;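 active = inhibition above the mean plus 3 SD of compounds within the control limits, set per campaign, cut at about 38% in these data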;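 note: 0% = DMSO wells and 100% = medium only without gametocytes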
m-calpain inh = blocks pig calpain II enzyme activity; purified calpain II, fluorogenic peptide substrate, 30 min; inhibition, % at 16 µM; 0.37% of 220,000 active; AID 1236;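 active = inhibition above about 50%, limit read from the data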
Wee1 degr inh = blocks degradation of human Wee1 kinase. P30291. HeLa Luc-Wee1K328M stability, luciferase luminescence; 100% = proteasome inhibitor MG132 effect. reporter increase, % at 5 µM. 1.2% of 220,000 active. AID 1321;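 active = activation above the mean of all tested compounds plus 3 SD, set per screening run, cut at about 8.8% in these data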;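 note: cells exposed to compound for 20 h before luminescence read; 0% = DMSO alone and 100% = MG132 at 30 µM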
Target sequence (P30291 whole entry K328M): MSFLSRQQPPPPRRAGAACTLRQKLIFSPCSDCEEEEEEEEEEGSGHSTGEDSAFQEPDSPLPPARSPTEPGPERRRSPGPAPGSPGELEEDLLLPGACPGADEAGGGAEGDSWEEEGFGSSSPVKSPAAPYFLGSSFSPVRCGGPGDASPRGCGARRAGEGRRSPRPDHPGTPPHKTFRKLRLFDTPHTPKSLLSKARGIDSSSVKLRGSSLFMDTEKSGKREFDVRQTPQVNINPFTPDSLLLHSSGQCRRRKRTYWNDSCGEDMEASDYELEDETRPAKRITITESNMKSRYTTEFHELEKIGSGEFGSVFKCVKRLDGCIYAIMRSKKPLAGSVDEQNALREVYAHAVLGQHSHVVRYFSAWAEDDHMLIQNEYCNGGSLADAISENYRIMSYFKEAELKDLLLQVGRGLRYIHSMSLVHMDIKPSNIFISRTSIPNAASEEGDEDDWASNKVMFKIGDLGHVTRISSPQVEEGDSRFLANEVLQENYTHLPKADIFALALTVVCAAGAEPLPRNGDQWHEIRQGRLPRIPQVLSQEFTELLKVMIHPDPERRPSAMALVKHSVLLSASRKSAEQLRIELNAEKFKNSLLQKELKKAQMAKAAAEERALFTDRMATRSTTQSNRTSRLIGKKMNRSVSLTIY
zVAD death inh = L929 zVAD cell death inhibition | L929 zVAD necroptosis rescue, ATP luminescence, 24 h; with zVAD 60 µM | viability rescue, % at 10 µM | 0.38% of 220,000 active;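 active = activation, scaled between plate controls, above about 75%, limit read from the data; inactive = activation under that limit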;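 note: 0% = zVAD with DMSO and 100% = DMSO alone without zVAD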
TNF death inh = inhibitors of TNF-alpha induced necroptosis in Jurkat FADD-/- cells; Jurkat FADD-/- TNF necroptosis rescue, ATP luminescence, 24 h; 0 = TNF only, 100 = no-TNF cells; 0.068% of 220,000 active; activation (protection from cell death), % at 10 µM;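 active = activation, meaning protection from cell death, of at least 50% relative to plate controls; inactive = activation below 50%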;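 note: necroptosis triggered by 40 ng/mL TNF-alpha added together with compound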
RBBP9 inh conf = human RBBP9 inhibition, confirmation | shares compounds with RBBP9 inhibitor | recombinant RBBP9, FP-Rh probe fluorescence polarization | inhibition, % at 7.94 µM | 36% of 410 active | AID 1537;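 active = inhibition above the hit cutoff derived for the primary screen, cut at about 15% in these data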;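 note: 0% = RBBP9 with DMSO and 100% = wells lacking RBBP9 protein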
Numbers without * were called inactive; / = no result shown.

SMILES	RBBP9 inhibitor	Pf gamet viab	m-calpain inh	Wee1 degr inh	zVAD death inh	TNF death inh	RBBP9 inh conf
COCCN(C(=O)C1CCC1)c1nnc(-c2cccnc2)s1	6.3	/	5.5	0.3	0.0	0.1	/
CCn1c(C(=O)N2CCC(C(=O)NCc3cccs3)CC2)cc2sccc21	-4.0	/	10.3	-1.6	3.0	0.6	/
Cc1ccc(NC(=S)N/N=C2\CC(C)(C)Oc3ccc(O)cc32)cc1	17.2*	25.4	10.9	3.3	6.2	5.7	11.4
CCNc1c2c3c(cccc3n(C)c1=O)C(=O)c1ccccc1-2	22.0*	/	20.4	-0.9	47.6	-0.1	36.9*
COc1cc(-c2ccc(Nc3ccccc3C(=O)O)c(OC)c2)ccc1Nc1ccccc1C(=O)O	24.3*	/	55.4*	0.8	-0.1	-3.5	45.6*
O=C(NNC(=O)c1cc(O)c(O)c(O)c1)NC1CCCCC1	14.4*	/	-10.7	-0.4	1.7	-3.1	22.9*
O=C(N/N=C/c1ccc[nH]1)c1cccc([N+](=O)[O-])c1	-4.8	9.2	-3.0	-2.7	1.7	0.2	/
COc1ccc(OCC(=O)Nc2ccccc2-c2ccccc2)cc1	-6.2	23.3	34.9	-0.4	3.2	-7.1	/
CCOc1ccc(N2C(=O)Nc3ccccc3C2(O)C(=O)NCc2ccc3c(c2)OCO3)cc1 (stereo not drawn)	-6.9	/	-19.4	-4.5	-0.3	-1.6	/
O=C(O)C(CC1CCCCC1)N1CCS(=O)(=O)CC1 (stereo not drawn)	-4.1	/	31.2	-0.9	-1.1	0.1	/
COc1ccccc1C(=O)NCCc1c(C)[nH]c2c(C)ccc(F)c12	0.9	10.0	13.4	-1.7	0.2	-0.3	/
Nc1nc(-c2cccnc2)nn1C(=O)CCc1ccccc1	14.3*	2.7	/	0.9	1.0	-1.6	5.9
CCC(C)c1ccc(O)c(NC(=O)c2cccnc2)c1 (stereo not drawn)	-8.7	/	-2.6	-3.3	0.1	24.2	/
CCCN(CC#CC(O)(c1ccccc1)c1cccnc1)CCC (stereo not drawn)	22.3*	-14.9	-1.4	-0.6	-1.3	0.1	9.3
CCOC(=O)C(C(C)=O)c1c(Br)c(O)c(O)c2c(C(=O)c3ccc(C)cc3)coc12 (stereo not drawn)	23.7*	/	-80.0	7.2	11.0	-15.8	17.3*
CC(C)C(=O)NC(NC(=S)Nc1cccc2cccnc12)C(Cl)(Cl)Cl (stereo not drawn)	-5.6	0.0	14.2	0.7	0.0	-2.8	/
O=C(N/N=C/c1ccc(O)c(O)c1O)/C(=C/c1ccc([N+](=O)[O-])cc1)NC(=O)c1ccccc1	17.9*	40.3*	-20.9	0.5	-0.5	-13.8	38.4*
CC1CCCC(C)N1C(=O)COC(=O)C(Cc1ccccc1)NC(=O)c1cccs1 (stereo not drawn)	16.1*	-0.9	11.4	4.3	-0.2	1.2	0.2
O=C(Oc1ccc(C(=S)N2CCCCC2)cc1)c1ccccc1	2.4	4.1	1.7	-4.1	-0.3	2.3	/
COCC1=C(C(=O)OC)C(c2ccco2)n2ncnc2N1 (stereo not drawn)	-4.5	-4.4	5.5	-1.3	2.7	2.6	/
C=CCN=c1scc(-c2ccco2)n1/N=C/c1ccc(O)c(O)c1O	47.9*	-12.4	-13.3	-1.5	0.3	-18.1	83.5*
COC(=O)COc1cccc2c(=O)n(CC(=O)NCCc3ccccc3)ccc12	18.3*	/	-16.2	1.2	/	1.4	11.9
CC(C)CC(NC(=O)CCl)c1ccccc1 (stereo not drawn)	-5.3	/	-10.5	-0.7	0.2	0.7	/
C=CCN(CC=C)Cc1c(O)ccc2c1oc(=O)c1ccccc12	24.8*	/	/	0.5	0.0	-3.3	4.7
O=C(COC(=O)C1Cc2ccccc2CN1C(=O)c1ccccc1)Nc1ccc(SC(F)F)cc1 (stereo not drawn)	-0.9	-13.5	17.7	-2.2	1.1	-0.2	/
SMILES	RBBP9 inhibitor	Pf gamet viab	m-calpain inh	Wee1 degr inh	zVAD death inh	TNF death inh	RBBP9 inh conf
O=C(NCc1ccco1)C(=O)NCC1OCCN1C(=O)c1ccc(Cl)cc1 (stereo not drawn)	-6.9	-3.5	-2.0	3.3	-0.4	2.6	/
C/C(=N\NC(=S)NC(C)C)c1ccc(-n2ccnc2)cc1	-1.4	-23.0	11.0	-2.5	1.0	-0.1	/
Cn1c(=O)c(NCCO)c2c3c(cccc31)C(=O)c1ccccc1-2	63.2*	-14.5	-22.5	-2.6	2.1	0.4	74.8*
CC1(C)CC(=O)C(C=NCCN2CCN(C(=O)c3ccc(F)cc3)CC2)=C(O)C1	14.9*	/	-10.5	-1.1	-0.1	-2.1	8.1
COc1ccc(N(CC(=O)NCc2cccs2)S(=O)(=O)c2c(C)n[nH]c2C)cc1	-4.6	-0.7	21.6	1.3	0.1	-0.5	/
CCOC(=O)c1cc(-c2ccc(C)cc2)n(CCC(=O)NCCCOC)c1C	15.2*	/	2.7	-1.5	0.5	1.0	1.9
O=C(CC(=O)c1ccccc1O)c1ccc(F)cc1	-1.8	/	26.3	0.4	0.2	-7.9	/
O=Nc1c(-c2cccc([N+](=O)[O-])c2)nc2ncccn12	21.1*	2.5	15.6	2.5	0.2	-24.3	24.1*
CCN(CC)c1cccc(OC2=NS(=O)(=O)c3ccccc32)c1	18.8*	-4.7	-11.4	-1.9	-0.3	-1.1	16.0*
Cc1noc(N)c1C1(O)C(=O)N(C(C)C)c2ccccc21 (stereo not drawn)	15.9*	/	-37.1	1.5	1.4	-0.4	9.7
CCc1ccc(NSc2ccccc2[N+](=O)[O-])cc1	16.5*	-12.7	25.9	0.2	0.6	-7.5	4.7
CC(=O)Nc1cccc(/C(C)=N/NC(=O)c2ccc(NS(=O)(=O)c3cccs3)cc2)c1	19.2*	-23.5	-14.4	0.6	1.0	1.3	7.1
CCNc1ccc2noc3c2c1C(=O)c1ccccc1-3	27.6*	/	-6.0	-0.5	-0.9	-10.9	-3.4
CCCCOc1ncnc2c1[nH]c1ccc(F)cc12	-5.9	/	-35.8	-3.8	0.3	-12.9	/
COc1ccc(N/N=C(\C#N)C(N)=O)cc1	-3.6	-5.4	22.0	3.0	0.9	1.6	/
CC(C)CC(=O)O/N=C1\C(=O)N(Cc2ccc(Cl)cc2)c2ccc([N+](=O)[O-])cc21	23.6*	/	-15.2	0.2	0.9	-4.8	45.5*
C/C(=C\C(=O)c1ccc(Br)cc1)NNC(=O)c1ccccc1	/	3.5	/	/	/	/	/
Cc1nn(-c2ccccc2)nc1C(=O)c1c(C)[nH]n(-c2ccccc2)c1=O	15.0*	4.4	11.3	-0.3	0.8	0.9	0.9
CCN(/N=C/c1ccc(Cl)cc1)c1cc(=O)n(C)c(=O)[nH]1	1.8	16.7	26.0	-3.1	15.0	2.1	/
CCOc1ccc(-c2cc(N3C(=O)Nc4ccccc4N3O)on2)cc1	16.2*	/	21.3	4.2	0.2	0.7	4.1
NS(=O)(=O)c1cccc(NC(=O)COC(=O)Cc2ccc(Cl)cc2)c1	-3.7	/	23.3	4.8	0.6	2.5	/
CN=c1scc(-c2cccs2)n1/N=C/c1ccc(O)c(O)c1O	32.4*	/	-53.7	-1.8	0.0	-6.0	83.1*
CCN(C(=O)C1CCCCC1)c1nnc(-c2cccnc2)s1	14.3*	/	0.7	1.3	0.5	17.7	8.8
CC(C)CC(=O)Nc1nnc(SCC(=O)Nc2ccc3c(c2)OCO3)s1	-6.2	-10.5	15.6	3.6	-0.2	0.5	/
